Test results published in ChEMBL document CHEMBL3808295, “Discovery of enantioselectivity of urea inhibitors of soluble epoxide hydrolase” (Eur J Med Chem, 2016).

Legend:
[1] = target: T1, Bifunctional epoxide hydrolase 2 (Homo sapiens, UniProt P34913); assay: Inhibition of soluble epoxide hydrolase (unknown origin) using 14,15-EET as substrate incubated for 20 mins by LC-MS/MS analysis
T1 sequence (P34913 whole entry): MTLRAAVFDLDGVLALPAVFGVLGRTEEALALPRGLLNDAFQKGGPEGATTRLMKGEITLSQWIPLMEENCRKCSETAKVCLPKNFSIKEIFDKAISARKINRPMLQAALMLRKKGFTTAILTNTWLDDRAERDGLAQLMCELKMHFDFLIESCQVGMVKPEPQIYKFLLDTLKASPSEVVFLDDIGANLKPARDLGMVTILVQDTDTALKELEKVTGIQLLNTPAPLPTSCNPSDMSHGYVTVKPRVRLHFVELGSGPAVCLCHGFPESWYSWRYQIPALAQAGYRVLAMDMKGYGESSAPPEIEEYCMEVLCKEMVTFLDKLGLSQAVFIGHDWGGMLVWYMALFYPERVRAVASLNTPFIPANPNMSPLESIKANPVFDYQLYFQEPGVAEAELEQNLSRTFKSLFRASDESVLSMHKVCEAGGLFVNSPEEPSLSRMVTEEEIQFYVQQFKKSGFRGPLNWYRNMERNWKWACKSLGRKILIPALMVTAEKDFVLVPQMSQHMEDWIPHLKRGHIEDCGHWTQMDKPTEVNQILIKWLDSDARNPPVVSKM

[2] = target: T2, Epoxide hydrolase 1 (Homo sapiens) (UniProt P07099); assay: Inhibition of microsomal epoxide hydrolase in pooled human liver microsomes assessed as enzyme activity using styrene oxide as substrate at 10 uM incubated for 10 mins by UV-HPLC analysis relative to control; parameters: scale not given: the % may be the effect or the level left
T2 sequence (whole entry): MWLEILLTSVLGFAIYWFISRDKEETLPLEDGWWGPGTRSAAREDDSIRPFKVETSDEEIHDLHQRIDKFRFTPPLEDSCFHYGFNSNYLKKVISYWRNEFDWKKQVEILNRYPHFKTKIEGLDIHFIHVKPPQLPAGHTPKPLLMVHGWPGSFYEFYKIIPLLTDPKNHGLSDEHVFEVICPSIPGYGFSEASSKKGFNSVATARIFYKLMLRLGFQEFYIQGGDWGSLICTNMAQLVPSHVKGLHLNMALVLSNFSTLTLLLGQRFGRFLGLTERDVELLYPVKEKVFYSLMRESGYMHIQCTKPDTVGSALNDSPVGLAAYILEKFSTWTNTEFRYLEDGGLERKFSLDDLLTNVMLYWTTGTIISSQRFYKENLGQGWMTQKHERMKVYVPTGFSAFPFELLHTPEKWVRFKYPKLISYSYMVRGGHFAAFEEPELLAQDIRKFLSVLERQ
In short: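 Pooled human liver microsomes (0.2 mg/mL) incubated with styrene oxide (25 μM) and 10 μM test compound in 0.1 M Tris-HCl pH 9.0 at 37°C for 10 min; quenched with n-hexane, centrifuged, supernatant analysed by UV-HPLC (C18, 30°C, 40% methanol). Activity from styrene glycol formed, as percentage of control; valpromide positive control.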

| IC50 [1] | Activity [2] | SMILES |
| --- | --- | --- |
| 182 nM | 99.4% | C[C@H](NC(=O)NCCCc1ccccc1)C1CCCCC1 |
| 332 nM | 99.8% | O=C(NCCCc1ccccc1)N1CCC[C@H]1c1ccccc1 |
| 302 nM | 103% | C[C@@H](NC(=O)NCCCc1ccccc1)C1CCCCC1 |
| 2740 nM | 102% | O=C(NCCCc1ccccc1)N[C@@H](CO)c1ccccc1 |
| 44 nM | 84.6% | C[C@H](NC(=O)NCCCc1ccccc1)c1ccccc1 |
| 2030 nM | 101% | C[C@@H](NC(=O)NCCCc1ccc(S(N)(=O)=O)cc1)c1ccccc1 |
| 20000 nM | 107% | O=C(NCCCc1ccccc1)N[C@H](CO)c1ccccc1 |
| 3260 nM | 105% | O=C(NCCCc1ccccc1)NCc1ccccc1 |
| 22 nM | 99.9% | C[C@H](NC(=O)NCCCc1ccc(S(N)(=O)=O)cc1)c1ccccc1 |
| 1510 nM | 101% | O=C(NCCCc1ccccc1)N1CCC[C@@H]1c1ccccc1 |
| 13 nM | 106% | O=C(NCCCc1ccccc1)N[C@@H]1CCCc2ccccc21 |
| 63 nM | 101% | CC[C@H](C)NC(=O)NCCCc1ccccc1 |
| 650 nM | 102% | CCC(C)NC(=O)NCCCc1ccccc1 (racemic) |
| 43 nM | 102% | C[C@H](NC(=O)NCCCc1ccccc1)c1cccc2ccccc12 |
| 1730 nM | 102% | C[C@@H](NC(=O)NCCCc1ccccc1)c1ccccc1 |
| 13 nM | 106% | O=C(NCCCc1ccccc1)N[C@H]1CCCc2ccccc21 |
| 65 nM | 112% | O=C(NCCCc1ccccc1)N[C@H]1CCc2ccccc21 |
|  | 50.9% | CCCC(CCC)C(N)=O |
| 36 nM | 106% | CC[C@H](NC(=O)NCCCc1ccccc1)c1ccccc1 |
| 22 nM | 110% | O=C(NCCCc1ccccc1)N[C@@H]1CCc2ccccc21 |
| 364 nM | 98.7% | C[C@@H](NC(=O)NCCCc1ccccc1)c1cccc2ccccc12 |
| 4500 nM | 103% | CC[C@@H](NC(=O)NCCCc1ccccc1)c1ccccc1 |
